Measured values gathered from unrelated publications.
Protocols differ between the studies behind these lines.
Target: Serine/threonine-protein kinase OSR1 (OXSR1, Homo sapiens, UniProt O95747)

Structure (SMILES) | observed | mode | method | cells | tested at | endpoint | value
Cn1c2c(Cl)c(Cl)ccc2c2cn[nH]c(=O)c21 | thermal stability |  | DSF |  | 10 µM | ΔTm | -0.2 °C
N#CCCc1ccc2c(c1)-c1[nH]c3ccc([N+](=O)[O-])cc3c1CC(=O)N2 | cell-free assay |  |  |  | 0.5 µM | remaining signal | 94.6%
CCS(=O)(=O)c1cc2cc(C[C@@](O)(CC(C)(C)c3ccc(F)cc3C(N)=O)C(F)(F)F)[nH]c2cn1 | cell-free assay |  | competition with immobilised ligand |  | 1 µM | remaining binding | 88%
COc1cc(/C=C/C(=O)CC(=O)/C=C/c2ccc(O)c(OC)c2)ccc1O | enzyme activity | inhibitor |  |  | 1 µM | activity vs control | 104%
Cc1c(NC(=O)c2cc(C(N)=O)nc3cc(F)ccc23)c(C(F)(F)F)nn1Cc1ccc(C(C)(C)C)cc1 | cell-free assay |  | competition with immobilised ligand |  | 1 µM | remaining binding | 100%
CCN1CCN(Cc2ccc(NC(=O)c3ccc(C)c(Oc4ccnc5[nH]ccc45)c3)cc2C(F)(F)F)CC1 | target engagement in cells | inhibitor | chemoproteomics | Huh-7 | 1 µM | inhibition | -64.3%
Cc1sc(C(=O)NC2COC2)cc1-n1cc(NC(=O)Nc2c(F)cccc2Cl)cn1 | enzyme activity | inhibitor |  |  | 10 µM | remaining activity | 127%
N#CC1c2c([nH]c3c(Cl)c(Cl)ccc23)C(=O)NC12CCCCC2 (racemic) | thermal stability |  | DSF |  | 10 µM | ΔTm | 0.1 °C
COc1cc(Nc2cnc(C#N)c(O[C@H](C)CN(C)C)n2)ncc1-c1cnn(C)c1 | enzyme activity | inhibitor | radiometric |  | 1 µM | remaining activity | 115%
Cc1ccc(NC(=O)c2ccc(CN3CCN(C)CC3)cc2)cc1Nc1nc(-c2cccnc2)cs1 | cell-free assay |  |  |  | 0.5 µM | remaining signal | 95.6%
CC(C)(O)[C@H]1CC[C@H](Nc2ccc3ncc(-c4cccc(C(F)(F)F)c4)n3n2)CC1 | enzyme activity | inhibitor |  |  | 1 µM | remaining activity | 102%
C[C@@H]1CCN(C(=O)CC#N)C[C@@H]1N(C)c1ncnc2[nH]ccc12 | cell-free assay | inhibitor |  |  | 0.5 µM | remaining signal | 98.2%
Cn1cc(Cl)c2c(Oc3c(F)cc(Nc4cc(Cl)nc(N)n4)cc3F)ccnc21 | cell-free assay |  | competition with immobilised ligand |  | 0.1 µM | remaining binding | 93%
Cn1c2c(c3ccc(Cl)c(Cl)c31)C(C#N)C1(CCNCC1)NC2=O (racemic) | thermal stability |  | DSF |  | 10 µM | ΔTm | -0.1 °C
Nc1ncnc2occ(-c3ccc(NC(=O)Nc4cc(C(F)(F)F)ccc4F)cc3)c12 | cell-free assay | inhibitor |  |  | 20 µM | remaining signal | 9.5%
CCCCN(CCCC)C(=O)CN1C[C@H](c2cc(OC)c3c(c2)OCO3)[C@@H](C(=O)O)[C@@H]1CC(C)(C)CCC | cell-free assay |  | competition with immobilised ligand |  | 1 µM | remaining binding | 89.5%
COc1cc(Nc2c(C#N)cnc3cc(OCCCN4CCN(C)CC4)c(OC)cc23)c(Cl)cc1Cl | cell-free assay |  |  |  | 0.5 µM | remaining signal | 100%
Cn1c2c(c3ccc(Cl)c(Cl)c31)C(C#N)C1(CCCC1)NC2=O (stereo not shown) | thermal stability |  | DSF |  | 10 µM | ΔTm | -0.1 °C
FC(F)(F)Oc1cccc(-c2cnc3ccc(-c4ccncc4)nn23)c1 | enzyme activity | inhibitor | radiometric |  | 1 µM | activity vs control | 97%
CCc1ccccc1C(=O)Nc1n[nH]c2c(C)c(F)c(C3C(C#N)=C(C)N(C)C(C)=C3C#N)cc12 | cell-free assay |  | competition with immobilised ligand |  | 1 µM | remaining binding | 100%
CCCCNc1ncc2c(-c3ccc(F)cc3)nn(C[C@H]3CC[C@H](N)CC3)c2n1 | target engagement in cells | inhibitor | chemoproteomics |  | 20 mM | inhibition | 8.2%
Cn1nc(C(F)(F)F)cc1-c1cnc(N2CCc3cc(S(=O)(=O)Nc4c(F)cc(Cl)cc4F)cc(N4CCCC4=O)c32)nc1 | cell-free assay |  | competition with immobilised ligand |  | 1 µM | remaining binding | 99%
CN1CCC2(CC1)NC(=O)c1c(c3ccc(Cl)c(Cl)c3n1C)C2C#N (racemic) | thermal stability |  | DSF |  | 10 µM | ΔTm | -0.3 °C
O=C(O)c1cc(-c2ccc(C3CCNCC3)cc2)c2ccc(-c3ccc(C(F)(F)F)cc3)cc2c1 | cell-free assay |  | competition with immobilised ligand |  | 1 µM | remaining binding | 100%
CCC1(CC)NC(=O)c2c(c3ccc(Cl)c(Cl)c3n2C)C1C#N (stereo not shown) | thermal stability |  | DSF |  | 10 µM | ΔTm | -0.3 °C
